Test [1] addresses T1, Aurora kinase A (Homo sapiens, UniProt O14965).
T1 sequence (O14965 whole entry): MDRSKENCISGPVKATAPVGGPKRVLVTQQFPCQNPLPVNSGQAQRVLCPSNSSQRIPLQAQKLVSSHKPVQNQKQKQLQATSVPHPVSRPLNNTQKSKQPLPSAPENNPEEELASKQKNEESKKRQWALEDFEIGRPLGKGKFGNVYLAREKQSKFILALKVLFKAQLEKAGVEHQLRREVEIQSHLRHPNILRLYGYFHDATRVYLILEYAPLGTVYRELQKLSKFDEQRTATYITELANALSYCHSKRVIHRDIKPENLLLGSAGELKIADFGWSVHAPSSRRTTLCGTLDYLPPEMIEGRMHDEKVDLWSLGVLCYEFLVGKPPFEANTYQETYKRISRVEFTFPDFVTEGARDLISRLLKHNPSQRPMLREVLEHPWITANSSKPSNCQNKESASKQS
The test is described as follows: Inhibition of Aurora A auto-phosphorylation in human HCT116 cells after 4 hrs by Western blot analysis. Format: cell-based. The gist of the method:
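Cells treated with compound in dose response for 4 h. Phospho-Aurora A (auto-phosphorylation) read by western blot. EC50 derived from dose-response curves over three replicate experiments.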
On the technique in general: A western blot detects proteins with antibodies after separation by electrophoresis.

For test [2], the target named is Bromodomain-containing protein 4 (Homo sapiens, UniProt O60885). The test is described as follows: Inhibition of BRD4 (unknown origin) by AlphaScreen assay.
The subject of test [3] is Tyrosine-protein kinase ABL1 (Homo sapiens), P00519 [T315I]. Briefly: Binding affinity to human non-phosphorylated ABL1 T315I mutant (S229 to K512 residues) expressed in HEK293 cells at 1 uM by Kinomescan method relative to control. The format is cell-based.
Test [4] has as its target BMP-2-inducible protein kinase (Homo sapiens) (UniProt Q9NSY1). Briefly: Binding affinity to wild-type human partial length BIKE (S34 to N329 residues) expressed in Escherichia coli BL21 at 1 uM by Kinomescan method relative to control.
Test [5] addresses Cyclin-dependent kinase 2 (Homo sapiens) (UniProt P24941). Briefly: Binding affinity to wild-type human full length CDK2 (M1 to L298 residues) expressed in Escherichia coli BL21 at 1 uM by Kinomescan method relative to control.
The target in test [6] is Casein kinase I isoform gamma-1 (Homo sapiens) (UniProt Q9HCP0). Briefly: Binding affinity to wild-type human partial length CSNK1G1 (T15 to S353 residues) expressed in Escherichia coli BL21 at 1 uM by Kinomescan method relative to control.
Sequence of Casein kinase I isoform gamma-1 (Homo sapiens) (Q9HCP0 whole entry, looked up, the tested form may be a part, canonical isoform): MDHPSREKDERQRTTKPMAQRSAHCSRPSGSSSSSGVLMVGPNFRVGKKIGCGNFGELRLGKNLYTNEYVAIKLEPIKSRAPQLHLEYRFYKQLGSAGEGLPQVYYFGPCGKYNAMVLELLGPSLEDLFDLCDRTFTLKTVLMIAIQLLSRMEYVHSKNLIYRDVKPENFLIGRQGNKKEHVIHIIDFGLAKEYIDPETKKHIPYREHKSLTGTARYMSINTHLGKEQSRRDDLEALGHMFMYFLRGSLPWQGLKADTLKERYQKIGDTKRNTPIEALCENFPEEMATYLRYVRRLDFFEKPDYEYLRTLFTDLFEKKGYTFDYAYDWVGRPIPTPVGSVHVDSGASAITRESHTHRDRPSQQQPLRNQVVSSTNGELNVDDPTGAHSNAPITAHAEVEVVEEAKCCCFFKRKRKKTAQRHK
The target in test [7] is Ephrin type-A receptor 2 (Homo sapiens) (UniProt P29317). The test is described as follows: Binding affinity to wild-type human partial length EPHA2 (T593 to V891 residues) expressed in Escherichia coli BL21 at 1 uM by Kinomescan method relative to control.
Test [8] has as its target Mitogen-activated protein kinase 4 (Homo sapiens) (UniProt P31152). Briefly: Binding affinity to wild-type human partial length ERK4 (M1 to L365 residues) expressed in Escherichia coli BL21 at 1 uM by Kinomescan method relative to control.
Test [9] addresses Tyrosine-protein kinase Fer (Homo sapiens) (UniProt P16591). The test is described as follows: Binding affinity to wild-type human partial length FER (S542 to T822 residues) expressed in Escherichia coli BL21 at 1 uM by Kinomescan method relative to control.
The target of test [10] is Fibroblast growth factor receptor 2 (Homo sapiens) (UniProt P21802). Briefly: Binding affinity to wild-type human partial length FGFR2 (D457 to E769 residues) expressed in Escherichia coli BL21 at 1 uM by Kinomescan method relative to control.
Sequence of Fibroblast growth factor receptor 2 (Homo sapiens) (P21802 22-821 limits assumed): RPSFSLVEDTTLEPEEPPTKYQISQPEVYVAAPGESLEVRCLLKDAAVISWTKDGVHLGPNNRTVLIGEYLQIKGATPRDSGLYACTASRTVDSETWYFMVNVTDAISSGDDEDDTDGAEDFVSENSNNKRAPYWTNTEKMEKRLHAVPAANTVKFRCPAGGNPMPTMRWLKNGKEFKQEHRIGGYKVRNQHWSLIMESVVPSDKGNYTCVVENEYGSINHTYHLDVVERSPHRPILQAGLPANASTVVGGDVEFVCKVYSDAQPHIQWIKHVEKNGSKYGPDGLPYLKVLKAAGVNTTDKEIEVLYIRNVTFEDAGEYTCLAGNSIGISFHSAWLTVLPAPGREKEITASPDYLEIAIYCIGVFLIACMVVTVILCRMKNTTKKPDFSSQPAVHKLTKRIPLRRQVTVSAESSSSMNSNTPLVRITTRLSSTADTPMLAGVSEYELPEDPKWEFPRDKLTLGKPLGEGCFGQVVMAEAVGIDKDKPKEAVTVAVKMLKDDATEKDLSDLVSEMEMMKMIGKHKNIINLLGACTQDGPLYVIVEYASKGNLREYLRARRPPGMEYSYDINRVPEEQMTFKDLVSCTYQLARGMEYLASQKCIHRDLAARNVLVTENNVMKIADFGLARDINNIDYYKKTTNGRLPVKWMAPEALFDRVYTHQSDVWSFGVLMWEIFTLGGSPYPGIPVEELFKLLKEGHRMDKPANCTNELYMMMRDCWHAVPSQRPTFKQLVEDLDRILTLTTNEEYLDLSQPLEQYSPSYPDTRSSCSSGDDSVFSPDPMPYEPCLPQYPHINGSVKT
The test system of test [11] is Receptor-type tyrosine-protein kinase FLT3 (Homo sapiens), P36888 [D835V]. Briefly: Binding affinity to human partial length FLT3 D835V mutant (V592 to Y969 residues) expressed in Escherichia coli BL21 at 1 uM by Kinomescan method relative to control.
For test [12], the target named is Beta-adrenergic receptor kinase 1 (Homo sapiens) (UniProt P25098). Briefly: Binding affinity to wild-type human full length GRK2 (M1 to L689 residues) expressed in HEK293 cells at 1 uM by Kinomescan method relative to control. The format is cell-based. A digest of the protocol:
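Run as one kinome-wide competition binding panel with each compound at a single fixed concentration. Results were plotted as a kinome-wide selectivity map.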

The target of test [13] is Mitogen-activated protein kinase kinase kinase 1 (Homo sapiens) (UniProt Q13233). The test is described as follows: Binding affinity to wild-type human partial length MAP3K1 (L1202 to W1512 residues) expressed in HEK293 cells at 1 uM by Kinomescan method relative to control. The format is cell-based.
For test [14], the target named is Mitogen-activated protein kinase kinase kinase kinase 3 (Homo sapiens) (UniProt Q8IVH8). The test is described as follows: Binding affinity to wild-type human partial length MAP4K3 (M1 to D301 residues) expressed in Escherichia coli BL21 at 1 uM by Kinomescan method relative to control.
Sequence of Mitogen-activated protein kinase kinase kinase kinase 3 (Homo sapiens) (Q8IVH8 whole entry, the tested form may be a part): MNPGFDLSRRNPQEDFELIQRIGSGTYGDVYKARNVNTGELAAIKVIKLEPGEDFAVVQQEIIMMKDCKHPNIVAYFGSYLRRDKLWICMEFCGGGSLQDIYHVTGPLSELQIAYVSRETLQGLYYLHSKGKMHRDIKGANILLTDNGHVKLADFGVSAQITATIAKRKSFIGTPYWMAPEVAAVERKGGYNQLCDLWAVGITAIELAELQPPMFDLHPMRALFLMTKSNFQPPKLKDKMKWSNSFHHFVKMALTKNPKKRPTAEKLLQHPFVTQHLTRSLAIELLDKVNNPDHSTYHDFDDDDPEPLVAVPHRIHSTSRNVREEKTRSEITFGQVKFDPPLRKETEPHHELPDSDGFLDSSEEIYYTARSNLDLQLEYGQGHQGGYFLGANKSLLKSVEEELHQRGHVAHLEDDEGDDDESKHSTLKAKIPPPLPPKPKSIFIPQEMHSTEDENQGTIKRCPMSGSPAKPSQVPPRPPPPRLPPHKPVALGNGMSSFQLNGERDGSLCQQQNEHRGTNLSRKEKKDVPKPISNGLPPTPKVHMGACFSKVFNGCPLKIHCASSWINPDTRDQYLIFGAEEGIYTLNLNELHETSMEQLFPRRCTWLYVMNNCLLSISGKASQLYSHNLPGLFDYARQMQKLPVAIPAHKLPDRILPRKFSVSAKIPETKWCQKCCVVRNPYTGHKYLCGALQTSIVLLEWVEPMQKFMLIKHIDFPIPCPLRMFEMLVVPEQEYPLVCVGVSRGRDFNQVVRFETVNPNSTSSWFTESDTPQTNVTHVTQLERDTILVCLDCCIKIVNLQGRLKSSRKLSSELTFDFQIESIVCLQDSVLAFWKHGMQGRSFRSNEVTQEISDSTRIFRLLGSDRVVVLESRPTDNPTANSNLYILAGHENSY
Test [15] concerns the target Mitogen-activated protein kinase kinase kinase 11 (Homo sapiens) (UniProt Q16584). Briefly: Binding affinity to wild-type human partial length MLK3 (I77 to W399 residues) expressed in Escherichia coli BL21 at 1 uM by Kinomescan method relative to control.
Test [16] has as its target Mitogen-activated protein kinase 12 (Homo sapiens) (UniProt P53778). Briefly: Binding affinity to wild-type human full length p38-gamma (M1 to L367 residues) expressed in HEK293 cells at 1 uM by Kinomescan method relative to control. The format is cell-based. A digest of the protocol:
(§1)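 Kinome-wide competition binding panel run by an outside provider, with each compound tested at a single concentration. Activity is read against the kinase panel.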

The target in test [17] is Phosphatidylinositol 4,5-bisphosphate 3-kinase catalytic subunit delta isoform (Homo sapiens) (UniProt O00329). Briefly: Binding affinity to wild-type human partial length PIK3CD (R108 to Q1044 residues) expressed in HEK293 cells at 1 uM by Kinomescan method relative to control. Format: cell-based.
Test [18] deals with Phosphatidylinositol 4-kinase beta (Homo sapiens) (UniProt Q9UBF8). Briefly: Binding affinity to wild-type human full length PIK4CB (M1 to M828 residues) expressed in HEK293 cells at 1 uM by Kinomescan method relative to control. Format: cell-based. The gist of the method:
as §1

Test [19] concerns the target cAMP-dependent protein kinase catalytic subunit beta (Homo sapiens) (UniProt P22694). Briefly: Binding affinity to wild-type human full length PKAC-beta (M1 to F351 residues) expressed in Escherichia coli BL21 at 1 uM by Kinomescan method relative to control. The gist of the method: as §1
The subject of test [20] is Proto-oncogene tyrosine-protein kinase receptor Ret (Homo sapiens), P07949 [V804M]. The test is described as follows: Binding affinity to human partial length RET V804M mutant (E713 to D1014 residues) expressed in Escherichia coli BL21 at 1 uM by Kinomescan method relative to control.
Test [21] deals with Rho-associated protein kinase 2 (Homo sapiens) (UniProt O75116). The test is described as follows: Binding affinity to wild-type human partial length ROCK2 (M1 to T431 residues) expressed in HEK293 cells at 1 uM by Kinomescan method relative to control. Format: cell-based.
In test [22] the target is Serine/threonine-protein kinase ULK3 (Homo sapiens) (UniProt Q6PHR2). The test is described as follows: Binding affinity to wild-type human partial length ULK3 (M1 to Q290 residues) expressed in HEK293 cells at 1 uM by Kinomescan method relative to control. The format is cell-based.
Sequence of Serine/threonine-protein kinase ULK3 (Homo sapiens) (Q6PHR2 whole entry, the tested form may be a part): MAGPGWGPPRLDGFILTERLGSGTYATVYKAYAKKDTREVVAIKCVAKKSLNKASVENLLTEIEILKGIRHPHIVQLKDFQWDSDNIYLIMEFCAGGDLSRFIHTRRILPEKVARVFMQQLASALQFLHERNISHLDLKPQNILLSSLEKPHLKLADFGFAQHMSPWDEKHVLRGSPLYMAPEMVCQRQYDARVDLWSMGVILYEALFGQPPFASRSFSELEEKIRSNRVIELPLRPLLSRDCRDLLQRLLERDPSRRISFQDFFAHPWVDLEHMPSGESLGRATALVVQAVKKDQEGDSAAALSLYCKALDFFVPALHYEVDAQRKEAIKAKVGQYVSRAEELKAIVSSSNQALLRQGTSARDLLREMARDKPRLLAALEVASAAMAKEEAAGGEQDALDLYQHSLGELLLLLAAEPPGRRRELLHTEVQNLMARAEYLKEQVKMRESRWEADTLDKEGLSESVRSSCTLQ

pEC50, pIC50: −log10 of the molar value.

Sequence of Mitogen-activated protein kinase 4 (Homo sapiens) (P31152 whole entry, the tested form may be a part): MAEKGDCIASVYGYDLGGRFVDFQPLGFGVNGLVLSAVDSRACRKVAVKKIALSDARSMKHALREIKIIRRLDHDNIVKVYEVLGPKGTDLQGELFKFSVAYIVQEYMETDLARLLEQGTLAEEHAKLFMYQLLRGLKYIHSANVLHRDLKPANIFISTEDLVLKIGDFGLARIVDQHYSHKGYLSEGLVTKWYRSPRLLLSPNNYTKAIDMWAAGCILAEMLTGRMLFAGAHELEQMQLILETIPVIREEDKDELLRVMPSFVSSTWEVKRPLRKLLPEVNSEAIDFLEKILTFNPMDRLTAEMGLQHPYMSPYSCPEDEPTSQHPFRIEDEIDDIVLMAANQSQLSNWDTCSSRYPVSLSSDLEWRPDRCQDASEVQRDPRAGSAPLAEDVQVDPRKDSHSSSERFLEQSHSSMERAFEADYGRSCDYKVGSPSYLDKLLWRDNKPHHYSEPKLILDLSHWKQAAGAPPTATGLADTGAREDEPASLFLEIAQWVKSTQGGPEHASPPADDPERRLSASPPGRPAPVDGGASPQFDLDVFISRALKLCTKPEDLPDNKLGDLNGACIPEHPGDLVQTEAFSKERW
Sequence of Beta-adrenergic receptor kinase 1 (Homo sapiens) (P25098 whole entry, the tested form may be a part): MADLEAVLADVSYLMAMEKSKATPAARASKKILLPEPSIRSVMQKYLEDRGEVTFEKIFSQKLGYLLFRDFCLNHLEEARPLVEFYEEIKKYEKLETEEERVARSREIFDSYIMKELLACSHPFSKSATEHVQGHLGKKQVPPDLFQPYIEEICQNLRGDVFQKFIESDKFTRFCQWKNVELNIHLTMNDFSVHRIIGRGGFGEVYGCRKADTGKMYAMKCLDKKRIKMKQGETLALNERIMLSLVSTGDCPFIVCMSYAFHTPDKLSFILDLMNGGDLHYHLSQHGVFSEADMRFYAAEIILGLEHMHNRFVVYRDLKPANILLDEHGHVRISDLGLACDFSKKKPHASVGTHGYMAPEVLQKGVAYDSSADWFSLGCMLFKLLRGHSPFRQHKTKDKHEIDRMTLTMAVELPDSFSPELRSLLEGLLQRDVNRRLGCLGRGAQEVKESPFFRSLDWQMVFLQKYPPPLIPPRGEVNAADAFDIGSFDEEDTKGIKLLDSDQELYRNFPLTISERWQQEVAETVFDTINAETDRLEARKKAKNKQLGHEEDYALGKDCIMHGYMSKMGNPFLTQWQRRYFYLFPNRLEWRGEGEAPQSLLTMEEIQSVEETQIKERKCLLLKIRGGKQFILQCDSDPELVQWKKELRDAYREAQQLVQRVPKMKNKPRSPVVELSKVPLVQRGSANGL
Sequence of Proto-oncogene tyrosine-protein kinase receptor Ret (Homo sapiens), P07949 [V804M] (P07949 whole entry V804M, the tested form may be a part): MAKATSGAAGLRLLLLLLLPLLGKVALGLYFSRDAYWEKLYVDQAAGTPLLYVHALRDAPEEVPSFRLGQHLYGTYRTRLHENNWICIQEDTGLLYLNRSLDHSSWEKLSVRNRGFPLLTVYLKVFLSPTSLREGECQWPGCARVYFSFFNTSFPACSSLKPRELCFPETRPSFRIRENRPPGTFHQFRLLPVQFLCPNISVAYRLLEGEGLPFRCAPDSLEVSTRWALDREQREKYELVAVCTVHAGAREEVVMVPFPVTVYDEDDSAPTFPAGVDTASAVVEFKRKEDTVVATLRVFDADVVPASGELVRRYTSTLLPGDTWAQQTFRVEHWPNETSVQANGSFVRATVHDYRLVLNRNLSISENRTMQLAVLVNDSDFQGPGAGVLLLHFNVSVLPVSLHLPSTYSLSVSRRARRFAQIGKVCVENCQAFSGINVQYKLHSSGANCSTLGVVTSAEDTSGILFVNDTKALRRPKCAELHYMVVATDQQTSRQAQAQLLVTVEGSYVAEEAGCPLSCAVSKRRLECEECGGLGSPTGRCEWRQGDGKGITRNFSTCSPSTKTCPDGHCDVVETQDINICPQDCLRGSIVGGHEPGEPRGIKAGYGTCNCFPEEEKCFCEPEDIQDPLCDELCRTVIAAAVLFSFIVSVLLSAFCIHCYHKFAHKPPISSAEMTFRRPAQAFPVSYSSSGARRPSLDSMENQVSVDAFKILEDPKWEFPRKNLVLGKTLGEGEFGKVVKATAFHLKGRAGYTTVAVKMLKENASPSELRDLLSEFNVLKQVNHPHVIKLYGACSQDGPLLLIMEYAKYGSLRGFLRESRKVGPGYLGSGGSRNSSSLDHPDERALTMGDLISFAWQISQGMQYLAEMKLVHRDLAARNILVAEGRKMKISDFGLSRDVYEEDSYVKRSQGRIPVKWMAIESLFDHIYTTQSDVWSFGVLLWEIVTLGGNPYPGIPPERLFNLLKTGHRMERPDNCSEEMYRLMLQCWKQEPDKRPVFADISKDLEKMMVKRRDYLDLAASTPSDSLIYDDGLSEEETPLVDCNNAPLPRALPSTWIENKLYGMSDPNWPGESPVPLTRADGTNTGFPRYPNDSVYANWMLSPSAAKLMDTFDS

By pEC50 is commonly meant the EC50 on a negative log10 scale, so that one unit is a factor of ten. A high value points to a low EC50. Broadly, the pIC50 is the negative decadic logarithm of the IC50, by convention in mol/L. A high value points to a small IC50. With `CCC(=O)Nc1ccc(C(=O)Nc2ccc(Nc3ncc4c(n3)N(C)c3ccc(C)cc3C(=O)N4C)cc2)cc1`, in test [1], the pEC50 is 7.42. The compound also gave a pIC50 in test [2] of 4.47. The Activity in test [3] came to 81%; in [4] it was 93%; in test [5] it was 97%; in test [6] it was 100%; in [7], 96%; in [8], 95%. Moreover, the Activity in test [9] is 85%; in test [10], 89%; in [11], 86%; in [12] it was 90%; in [13], 76%; in [14] it was 79%. Further, the Activity in test [15] is 95%; in test [16], 86%; in test [17], 75%; in [18], 88%; in [19], 100%; in test [20], 70%. For the same compound, the Activity came to 78% in test [21] and 77% in test [22].

In [1], `C=CC(=O)Nc1ccc(C(=O)Nc2ccc(Nc3ncc4c(n3)N(C)c3ccc(C)cc3C(=O)N4C)cc2)cc1` showed a pEC50 of 8.24. This compound showed a negative-log IC50 (pIC50) in test [2] of 4.43. The Activity in test [3] was 100%; in test [4], 85%; in [5] it was 100%; in test [6], 100%; in test [7], 93%; in [8], 85%. Moreover, the Activity in [9] was 78%; in test [10], 88%; in test [11], 90%; in test [12] it was 100%; in test [13], 83%; in [14] it was 97%. Further, the Activity in test [15] worked out at 83%; in [16] it was 67%; in test [17] it was 55%; in test [18], 80%; in test [19], 100%; in test [20] it was 68%. The Activity in test [21] is 100%; in test [22] it was 93%.
